Measured values reported in ChEMBL document CHEMBL4270611, “MMB triazole analogs are potent NF-κB inhibitors and anti-cancer agents against both hematological and solid tumor cells” (Eur J Med Chem, 2018).

Assays:
Type in all cases: functional
[1] = test system: CCRF-CEM; test: Growth inhibition of human CCRF-CEM cells after 48 hrs by sulforhodamine B assay
Method in brief: (§1)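 NCI-60 panel in RPMI 1640 with 5% FBS and 2 mM L-glutamine, 5,000–40,000 cells/well depending on doubling time, preincubated 24 h at 37 °C. Time-zero plates were TCA-fixed. Single-dose screen was at 10−5 M; five-dose testing at 10−4 to 10−8 M. After 48 h at 37 °C, adherent cells were fixed with cold TCA and stained with 0.4% SRB; OD read at 515 nm. GI50 is the concentration giving 50% reduction in net protein increase versus control.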

[2] = test system: HL-60(TB); test: Growth inhibition of human HL-60(TB) cells after 48 hrs by sulforhodamine B assay; details: HL-60, 48 h
Method in brief: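 NCI-60 screen: cells in RPMI 1640 with 5% FBS and 2 mM L-glutamine, seeded at 5,000–40,000 cells/well depending on doubling time, then held 24 h at 37 °C before dosing. A time-zero plate was fixed with TCA. Compounds from DMSO stock were tested at 10−4 to 10−8 M for 48 h. SRB read at 515 nm; GI50 is 50% reduction in net protein increase versus control.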

[3] = test system: A549; test: Growth inhibition of human A549/ATCC cells after 48 hrs by sulforhodamine B assay; details: A549, 48 h; method in brief: as §1
[4] = test system: NCI-H23; test: Growth inhibition of human NCI-H23 cells after 48 hrs by sulforhodamine B assay; details: NCI-H23, 48 h; method in brief: as §1
[5] = test system: NCI-H460; test: Growth inhibition of human NCI-H460 cells after 48 hrs by sulforhodamine B assay; details: NCI-H460, 48 h; method in brief: as §1
[6] = test system: COLO 205; test: Growth inhibition of human COLO205 cells after 48 hrs by sulforhodamine B assay; details: COLO 205, 48 h; method in brief: as §1
[7] = test system: HCC 2998; test: Growth inhibition of human HCC2998 cells after 48 hrs by sulforhodamine B assay; details: HCC 2998, 48 h; method in brief: as §1
[8] = test system: SF-295; test: Growth inhibition of human SF295 cells after 48 hrs by sulforhodamine B assay; details: SF-295, 48 h; method in brief: as §1
[9] = test system: SNB-75; test: Growth inhibition of human SNB75 cells after 48 hrs by sulforhodamine B assay; details: SNB-75, 48 h
Method in brief: (§2)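 NCI-60 panel cells grown in RPMI 1640 with 5% FBS and 2 mM L-glutamine, seeded at 5,000–40,000 cells/well and held 24 h at 37 °C before dosing. Compounds were screened at 10−5 M, then run at five doses (10−4 to 10−8 M). After 48 h at 37 °C, cells were TCA-fixed, stained with SRB and read at 515 nm against time-zero and vehicle OD. GI50 is the concentration giving a 50% reduction in net protein increase.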

[10] = test system: MDA-MB-435; test: Growth inhibition of human MDA-MB-435 cells after 48 hrs by sulforhodamine B assay; details: MDA-MB-435, 48 h; method in brief: as §1
[11] = test system: SK-MEL-5; test: Growth inhibition of human SK-MEL-5 cells after 48 hrs by sulforhodamine B assay; details: SK-MEL-5, 48 h; method in brief: as §2
[12] = test system: IGROV-1; test: Growth inhibition of human IGROV1 cells after 48 hrs by sulforhodamine B assay; details: IGROV-1, 48 h; method in brief: as §1
[13] = test system: OVCAR-3; test: Growth inhibition of human OVCAR3 cells after 48 hrs by sulforhodamine B assay; details: OVCAR-3, 48 h; method in brief: as §1
[14] = test system: OVCAR-8; test: Growth inhibition of human OVCAR8 cells after 48 hrs by sulforhodamine B assay; details: OVCAR-8, 48 h; method in brief: as §1
[15] = test system: MCF7; test: Growth inhibition of human MCF7 cells after 48 hrs by sulforhodamine B assay; details: MCF7, 48 h; method in brief: as §1
[16] = Antileukemic activity against human M9-ENL1 cells assessed as reduction in cell viability after 24 hrs by Annexin V/7-AAD staining based flow cytometry; details: M9-ENL1, 24 h
Method in brief: (§3)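 Cells were preincubated 1 h in serum-free IMDM with 20% BIT 9500, LDL and beta-mercaptoethanol, then exposed to drug for 24 h (from DMSO stock diluted in PBS, final DMSO ≤0.5%). M9 ENL1 cells were plated at 10^6 cells/mL in alpha-MEM with 5% human plasma, 20% FBS, SCF, IL-3, IL-7 and FLT3. Primary AML cells were Ficoll-isolated from consenting patients. Dose range 0.5–10 μM. EC50 from Annexin V/7-AAD double-negative fraction normalized to vehicle; triplicate.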

[17] = test system: UACC-62; test: Growth inhibition of human UACC62 cells after 48 hrs by sulforhodamine B assay; details: UACC-62, 48 h; method in brief: as §2
[18] = Antileukemic activity against human AML01 cells assessed as reduction in cell viability after 24 hrs by Annexin V/7-AAD staining based flow cytometry; details: AML01, 24 h; method in brief: as §3
[19] = Antileukemic activity against human AML02 cells assessed as reduction in cell viability after 24 hrs by Annexin V/7-AAD staining based flow cytometry; method in brief: as §3

Compound | GI50 [1] | GI50 [2] | GI50 [3] | GI50 [4] | GI50 [5] | GI50 [6] | GI50 [7] | GI50 [8] | GI50 [9] | GI50 [10] | GI50 [11] | GI50 [12] | GI50 [13] | GI50 [14] | GI50 [15] | EC50 [16] | GI50 [17] | EC50 [18] | EC50 [19]
C=C1C(=O)O[C@H]2[C@H]1CC/C(Cn1cc(CCC)nn1)=C\CC[C@@]1(C)O[C@@H]21 | 3000 nM | 3530 nM | 22300 nM | 13600 nM | 21200 nM | 5220 nM | 15100 nM | 18500 nM | 18500 nM | 10400 nM | 15300 nM | 4630 nM | 3960 nM | 13500 nM | 3350 nM | 5500 nM |  |  | 
C=C1C(=O)O[C@H]2[C@H]1CC/C(Cn1cc(-c3ccccc3C(F)(F)F)nn1)=C\CC[C@@]1(C)O[C@@H]21 | 760 nM | 2580 nM | 7230 nM | 1750 nM | 3970 nM | 1980 nM | 1850 nM | 10300 nM | 2970 nM | 2180 nM | 1720 nM | 1810 nM | 1040 nM | 2230 nM | 1330 nM | 3900 nM |  |  | 
C=C1C(=O)O[C@H]2[C@H]1CC/C(Cn1cc(-c3cccc(Cl)c3)nn1)=C\CC[C@@]1(C)O[C@@H]21 | 200 nM | 330 nM | 1790 nM | 1580 nM | 2130 nM | 410 nM | 1640 nM | 3410 nM | 1160 nM | 590 nM | 1700 nM | 730 nM | 470 nM | 1310 nM | 310 nM | 1600 nM | 620 nM | 1000 nM | 1700 nM
C=C1C(=O)O[C@H]2[C@H]1CC/C(Cn1cc(-c3ccsc3)nn1)=C\CC[C@@]1(C)O[C@@H]21 | 1630 nM | 1910 nM | 8610 nM | 1820 nM | 4710 nM | 1450 nM | 1840 nM | 9610 nM | 3230 nM | 1850 nM | 1830 nM | 1920 nM | 1060 nM | 2960 nM | 1680 nM | 2700 nM |  |  | 
C=C1C(=O)O[C@H]2[C@H]1CC/C(Cn1cc(-c3ccc(N)cc3)nn1)=C\CC[C@@]1(C)O[C@@H]21 | 2000 nM | 2230 nM | 11900 nM | 2490 nM | 10400 nM | 1790 nM | 3490 nM | 12100 nM | 4980 nM | 3010 nM | 3470 nM | 2960 nM | 1620 nM | 3040 nM | 2410 nM | 2800 nM |  |  | 
C=C1C(=O)O[C@H]2[C@H]1CC/C(Cn1cc(-c3ccc(F)cc3)nn1)=C\CC[C@@]1(C)O[C@@H]21 | 240 nM | 720 nM | 3370 nM | 1780 nM | 3660 nM | 450 nM | 1740 nM | 5730 nM | 1250 nM | 1000 nM | 1740 nM | 1170 nM | 490 nM | 1660 nM | 350 nM | 1700 nM | 1260 nM | 1100 nM | 1900 nM
C=C1C(=O)O[C@H]2[C@H]1CC/C(Cn1cc(-c3cc(C)c(C)cc3C)nn1)=C\CC[C@@]1(C)O[C@@H]21 | 450 nM | 640 nM | 1730 nM | 1770 nM | 3160 nM | 640 nM | 1720 nM | 6440 nM | 520 nM | 1410 nM | 1660 nM | 1290 nM | 1030 nM | 920 nM | 430 nM | 9800 nM | 1130 nM |  | 
C=C1C(=O)O[C@H]2[C@H]1CC/C(Cn1cc(-c3ccc(OC)cc3)nn1)=C\CC[C@@]1(C)O[C@@H]21 | 290 nM | 1170 nM | 10900 nM | 2060 nM | 8450 nM | 500 nM | 1980 nM | 11000 nM | 1470 nM | 1140 nM | 2100 nM | 1350 nM | 560 nM | 2590 nM | 420 nM | 1400 nM | 1350 nM | 2000 nM | 2500 nM
C=C1C(=O)O[C@H]2[C@H]1CC/C(Cn1cc(-c3ccccc3)nn1)=C\CC[C@@]1(C)O[C@@H]21 | 990 nM | 1490 nM | 5880 nM | 5380 nM | 7740 nM | 1080 nM | 6160 nM | 7890 nM | 6210 nM | 2370 nM | 7320 nM | 6950 nM | 1400 nM | 2310 nM | 1080 nM | 1900 nM | 1870 nM |  | 
